Measurements as given in ChEMBL document CHEMBL3526063, “Metabolism and pharmacokinetics of JM6 in mice: JM6 is not a prodrug for Ro-61-8048” (Drug Metab Dispos, 2012).

Legend:
Mus musculus [1] = assay: Dose normalised Cmax in C57BL/6N mouse treated with JM6 (containing <0.4% Ro-61-8048) at 10 mg/kg, po and Ro-61-8048 at 0.05 mg/kg, po drugs administered via gavage by LC-MS/MS analysis; format: ADME, organism-based; conditions: in vivo
Summary of the method: (§1)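 Male C57BL/6N mice were dosed by oral gavage at 10 mL/kg with a fine suspension in 10% hydroxypropyl-β-cyclodextrin in 50 mM phosphate buffer, pH 7. Plasma was taken at non-serial time points (n=3 per time point), extracted with 0.1% formic acid in acetonitrile containing diclofenac as internal standard, and quantified by UPLC-MS/MS. Composite non-compartmental parameters came from mean concentrations; AUClast by linear trapezoid, kel from at least three terminal points.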

MDR1 [2] = assay: Apparent permeability from basolateral to apical side in MDCK2-MDR1 cells at 10 uM after 1 hr by LC-MS/MS analysis; format: ADME, cell-based, Canis lupus familiaris, MDCK-II; conditions: dog, MDCK-MDR1
Summary of the method: (§2)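 MDCKII wild-type or MDR1 monolayers were grown 3 days on Transwells after seeding at 2×10^5 cells/well. Compound at 10 µM in HBSS with 25 mM HEPES, pH 7.4, was added apically or basolaterally in duplicate, with Lucifer Yellow as an integrity marker (wells above 100 nm/s rejected).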

[3] = Tmax in C57BL/6N mouse treated with JM6 (containing <0.4% Ro-61-8048) at 9.5 mg/kg, po and Ro-61-8048 at 0.05 mg/kg, po drugs administered via gavage by LC-MS/MS analysis; format: ADME, organism-based; conditions: in vivo, in the assay text read “0.5 mg/kg” for “0.05 mg/kg”
Summary of the method: (§3)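 Male C57BL/6N mice dosed by oral gavage (10 mL/kg) as fine suspensions in 10% hydroxypropyl-β-cyclodextrin in 50 mM phosphate buffer pH 7; dose formulations verified by LC-MS/MS. Plasma analysed by LC-MS/MS; composite non-compartmental parameters from mean concentrations (n=3 per time point), C0 set to zero. %F = dose-normalised po AUCinf over dose-normalised iv AUCinf, only within linear range.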

[4] = Apparent permeability from apical to basolateral side in MDCK2 cells at 10 uM after 1 hr by LC-MS/MS analysis; format: ADME, cell-based, Canis lupus familiaris, MDCK-II; conditions: dog; summary of the method: as §2
Mus musculus [5] = assay: Dose normalised AUC in C57BL/6N mouse treated with JM6 (containing <0.4% Ro-61-8048) at 10 mg/kg, po and Ro-61-8048 at 0.05 mg/kg, po drugs administered via gavage by LC-MS/MS analysis; format: ADME, organism-based; conditions: in vivo; summary of the method: as §1
[6] = Apparent permeability from basolateral to apical side in MDCK2 cells at 10 uM after 1 hr by LC-MS/MS analysis; format: ADME, cell-based, Canis lupus familiaris, MDCK-II; conditions: dog; summary of the method: as §2
[7] = Metabolic stability in human liver microsomes assessed as half life at 5 uM after 5 to 40 mins by LC-MS/MS analysis; format: ADME
MDR1 [8] = assay: Efflux ratio of permeability from basolateral to apical side over apical to basolateral side in MDCK2-MDR1 cells at 10 uM after 1 hr by LC-MS/MS analysis; format: ADME, cell-based, Canis lupus familiaris; conditions: dog, MDCK-MDR1
Summary of the method: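 MDCKII wild-type and MDR1 cells grown on Transwells 3 days at 2×10^5 cells/well. Compound 10 μM in HBSS with 25 mM HEPES pH 7.4, added apical or basolateral in duplicate, 1 h at 37 °C. Lucifer Yellow monitored monolayer integrity; wells above 100 nm/s rejected. Both chambers sampled, LC-MS/MS; Papp A>B and B>A, ratio B>A:A>B.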

[9] = target: Kynurenine 3-monooxygenase (Mus musculus, UniProt Q91WN4); assay: Inhibition of C57BL/6J mouse KMO assessed as 3-hydroxykynurenine formation preincubated for 5 mins using 100 uM kynurenine as substrate by LC-MS/MS analysis
Kynurenine 3-monooxygenase (Mus musculus, UniProt Q91WN4), sequence (Q91WN4 whole entry): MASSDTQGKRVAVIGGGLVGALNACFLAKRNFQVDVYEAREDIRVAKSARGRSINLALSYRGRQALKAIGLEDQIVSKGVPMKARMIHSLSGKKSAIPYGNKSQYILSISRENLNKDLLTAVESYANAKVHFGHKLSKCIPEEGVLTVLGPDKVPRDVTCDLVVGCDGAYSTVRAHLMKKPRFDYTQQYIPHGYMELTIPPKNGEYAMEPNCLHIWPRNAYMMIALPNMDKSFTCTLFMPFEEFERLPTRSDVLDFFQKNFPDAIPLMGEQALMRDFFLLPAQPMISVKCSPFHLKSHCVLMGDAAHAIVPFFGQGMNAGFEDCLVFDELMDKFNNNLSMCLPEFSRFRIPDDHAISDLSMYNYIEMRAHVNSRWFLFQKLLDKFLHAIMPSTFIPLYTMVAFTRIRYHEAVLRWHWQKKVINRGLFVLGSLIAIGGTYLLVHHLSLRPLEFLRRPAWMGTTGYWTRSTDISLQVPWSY
Summary of the method: (§4)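 Liver mitochondrial KMO preparation (mouse C57 BL/6J, rat Wistar, human) at 0.3 mg protein/mL in 100 mM potassium phosphate pH 7.4 with 200 µM NADPH, 0.4 U/mL G6PDH, 3 mM glucose 6-phosphate. Compound pre-incubated 5 min at 25°C, then 100 µM kynurenine added; 40 min (rodent) or 60 min (human). Stopped with TCA; 3-hydroxykynurenine by LC-MS/MS. IC50 from 8-point 3-fold dilutions (top 3 or 30 µM), triplicates, n≥2 runs.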

[10] = Tmax in C57BL/6N mouse treated with JM6 (containing <0.4% Ro-61-8048) at 10 mg/kg, po and Ro-61-8048 at 0.05 mg/kg, po drugs administered via gavage by LC-MS/MS analysis; format: ADME, organism-based; conditions: in vivo; summary of the method: as §3
[11] = Half life in C57BL/6N mouse treated with JM6 (containing <0.4% Ro-61-8048) at 25 mg/kg, po and Ro-61-8048 at 0.05 mg/kg, po drugs administered via gavage by LC-MS/MS analysis; format: ADME, organism-based; conditions: in vivo; summary of the method: as §1
[12] = Cmax in C57BL/6N mouse treated with JM6 (containing <0.4% Ro-61-8048) at 10 mg/kg, po and Ro-61-8048 at 0.05 mg/kg, po drugs administered via gavage by LC-MS/MS analysis; format: ADME, organism-based; design: dose 10 mg/kg, route oral; conditions: in vivo; summary of the method: as §1
[13] = Half life in C57BL/6N mouse treated with JM6 (containing <0.4% Ro-61-8048) at 9 mg/kg, po and Ro-61-8048 at 1 mg/kg, po drugs administered via gavage by LC-MS/MS analysis; format: ADME, organism-based; conditions: in vivo; summary of the method: as §1
[14] = Hepatic extraction ratio in human Hepatocyte at 1 uM after 10 to 90 mins by LC-MS/MS analysis; format: ADME, cell-based; conditions: hepatocytes, read-out: ERH
[15] = AUClast in C57BL/6N mouse treated with JM6 (containing <0.4% Ro-61-8048) at 50 mg/kg, po and Ro-61-8048 at 0.05 mg/kg, po drugs administered via gavage by LC-MS/MS analysis; format: ADME, organism-based; design: dose 50 mg/kg, time 0 - last, route oral; conditions: plasma; summary of the method: as §1
MDR1 [16] = assay: Apparent permeability from apical to basolateral side in MDCK2-MDR1 cells at 10 uM after 1 hr by LC-MS/MS analysis; format: ADME, cell-based, Canis lupus familiaris, MDCK-II; conditions: dog, MDCK-MDR1; summary of the method: as §2
[17] = Oral bioavailability in C57BL/6N mouse treated with JM6 (containing <0.4% Ro-61-8048) at 10 mg/kg and Ro-61-8048 at 0.05 mg/kg drugs administered via gavage by LC-MS/MS analysis; format: ADME, organism-based; conditions: in vivo; summary of the method: as §3
[18] = AUClast in C57BL/6N mouse treated with JM6 (containing <0.4% Ro-61-8048) at 9 mg/kg, po and Ro-61-8048 at 1 mg/kg, po drugs administered via gavage by LC-MS/MS analysis; format: ADME, organism-based; design: dose 9 mg/kg, time 0 - last, route oral; conditions: plasma; summary of the method: as §1
Mus musculus [19] = assay: Dose normalised AUC in C57BL/6N mouse treated with JM6 (containing <0.4% Ro-61-8048) at 9.5 mg/kg, po and Ro-61-8048 at 0.05 mg/kg, po drugs administered via gavage by LC-MS/MS analysis; format: ADME, organism-based; conditions: in vivo, in the assay text read “0.5 mg/kg” for “0.05 mg/kg”; summary of the method: as §1
[20] = target: Kynurenine 3-monooxygenase (Rattus norvegicus, UniProt O88867); assay: Inhibition of Wistar rat KMO assessed as 3-hydroxykynurenine formation preincubated for 5 mins using 100 uM kynurenine as substrate by LC-MS/MS analysis; summary of the method: as §4
Kynurenine 3-monooxygenase (Rattus norvegicus, UniProt O88867), sequence (O88867 whole entry): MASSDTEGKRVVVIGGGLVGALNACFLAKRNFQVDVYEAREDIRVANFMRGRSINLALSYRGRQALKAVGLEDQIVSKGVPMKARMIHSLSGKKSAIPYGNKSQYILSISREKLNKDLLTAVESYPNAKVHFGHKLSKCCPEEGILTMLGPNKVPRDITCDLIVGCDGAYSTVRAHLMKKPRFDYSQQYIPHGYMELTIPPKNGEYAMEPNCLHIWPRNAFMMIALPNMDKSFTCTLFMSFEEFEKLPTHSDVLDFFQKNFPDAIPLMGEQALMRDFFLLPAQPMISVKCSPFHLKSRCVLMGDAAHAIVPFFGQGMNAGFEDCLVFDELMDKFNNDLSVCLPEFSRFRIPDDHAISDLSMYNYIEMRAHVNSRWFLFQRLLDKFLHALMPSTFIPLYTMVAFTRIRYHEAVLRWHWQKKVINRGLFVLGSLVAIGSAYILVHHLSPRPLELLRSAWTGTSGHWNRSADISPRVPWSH

[21] = Metabolic stability in human plasma assessed as half life at 5 uM after 10 to 1440 mins by LC-MS/MS analysis; format: ADME, cell-free

Structure (SMILES) | Cmax/dose (Mus musculus [1]) [µM] | Papp B→A at 1 h, 10 µM (MDR1 [2]) [×10⁻⁶ cm/s] | Tmax [3] [min] | AUC/dose (Mus musculus [5]) [nM·kg·h/mg] | half-life at 5 µM [7] [min] | efflux ratio at 1 h, 10 µM (MDR1 [8]) | IC50 [9] [µM] | Tmax [10] [min] | half-life [11] [min] | Cmax [12] [nM] | half-life [13] [min] | hepatic extraction ratio at 1 µM [14] | AUC(0-t) [15] [µM·h] | Papp A→B at 1 h, 10 µM (MDR1 [16]) [×10⁻⁶ cm/s] | bioavailability [17] [%] | AUC(0-t) [18] [µM·h] | AUC/dose (Mus musculus [19]) [nM·kg·h/mg] | IC50 [20] [µM] | half-life at 5 µM [21] [min] | other results
COc1ccc(S(=O)(=O)Nc2nc(-c3cccc([N+](=O)[O-])c3)cs2)cc1OC | 11 | 33 | 30 | 100000 | 12 | 3.2 | 0.09 | 60 | 312 | 530 | 264 | 0.8 | 7.9 | 10 | 80 | 110 | 110000 | 0.022 | > 1440 | Papp A→B at 1 h, 10 µM ([4]; MDCK): 17 ×10⁻⁶ cm/s; Papp B→A at 1 h, 10 µM ([6]; MDCK): 13 ×10⁻⁶ cm/s
COc1ccc(S(=O)(=O)Nc2nc(-c3cccc([N+](=O)[O-])c3)c(CN3CCCCC3)s2)cc1OC | 0.19 | 43 | 30 | 130 | > 97 | 60 | 20 | 30 | 42 | 1900 | 42 | 0.67 | 9.6 | 0.72 | 13 | 1.1 | 160 | 7.1 | > 1440 | Papp ([4]; mdck-ii, 1 h, 10 µM): 47 nm/s; Papp ([6]; mdck-ii, 1 h, 10 µM): 5.3 nm/s
